How the values were obtained:
[1] = system: Human immunodeficiency virus 1; assay: Effective concentration against HIV-1 induced cytopathogenicity in MT-4 cells; type: functional, organism-based, MT4
In short: (§1)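 MT-4 cells (1 × 10⁴/well) incubated with serial compound dilutions (200 mM DMSO stock diluted in medium), with or without HIV-1 IIIB (100 CCID₅₀/well), 4 days at 37 °C in RPMI 1640 with 10% FCS. Viable cells counted by MTT. CC₅₀ from mock-infected cells and EC₅₀ as 50% protection from virus-induced cytopathicity, run in parallel. Mean of at least two experiments.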

MT4 [2] = assay: Cytotoxicity against MT-4 cells.; type: functional, Homo sapiens; in short: as §1
[3] = target: Human immunodeficiency virus type 1 reverse transcriptase (Human immunodeficiency virus 1, UniProt Q72547); assay: Inhibitory activity against HIV-1 recombinant reverse transcriptase.
MT4 [4] = assay: CC50/EC50 ratio of the compound; type: functional
In short: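 Selectivity index, calculated as CC₅₀/EC₅₀. Both values come from the parallel MTT readout in mock-infected and HIV-1 IIIB-infected MT-4 cells (4-day incubation at 37 °C).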

[5] = system: Human immunodeficiency virus 1; assay: Anti-HIV-1 activity determined as dose required to reduce p24 antigen levels.; type: functional
MT4 [6] = assay: Anti-HIV-1 activity against WTIIIB HIV-1 strain in MT-4 cells; type: functional, cell-based; details: Homo sapiens
MT4 [7] = assay: Anti-HIV-1 activity against Y181C HIV-1 strain in MT-4 cells; type: functional, cell-based; details: Homo sapiens
[8] = Y181C/WTIIIB ratio of the compound; type: functional
In short: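 Fold resistance, given as the EC₅₀ against Y181C mutant HIV-1 divided by the EC₅₀ against wild-type IIIB. Each EC₅₀ is the dose giving 50% protection of MT-4 cells from virus-induced cytopathicity, read by MTT.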

[9] = Human immunodeficiency virus 1, MT4

Compound	EC50 [1, 9]	CC50 (MT4 [2]; Homo sapiens, MT4)	IC50 [3]	Selectivity index (MT4 [4])	other results
CC(c1ccccc1)c1cc(O)nc(SC2CCCC2)n1 (stereo not drawn)	600 nM	159000 nM	2100 nM	333	–
CC(c1cc(O)nc(SC2CCCC2)n1)c1c(Cl)cccc1Cl (stereo not drawn)	1000 nM	78300 nM	–	78.3	–
CCC(C)Sc1nc(O)cc(C(CC)c2ccccc2)n1 (stereo not drawn)	400 nM	> 200000 nM	–	>500	–
CCC(c1cc(O)nc(SC2CCCC2)n1)c1c(F)cccc1F (stereo not drawn)	150 nM	> 200000 nM	–	1333	EC90 [5]: 80 nM; EC99 [5]: 0.15 µM; EC99.9 [5]: 0.3 µM
CCC(c1ccccc1)c1cc(O)nc(SC2CCCC2)n1 (stereo not drawn)	1000 nM	> 200000 nM	> 10000 nM	>200	–
CCC(C)Sc1nc(O)cc(Cc2c(F)cccc2F)n1 (stereo not drawn)	40 nM	–	–	>5000	–
CCCCSc1nc(O)cc(C(C)c2c(F)cccc2F)n1 (stereo not drawn)	70 nM	> 200000 nM	–	2857	–
CCC(c1cc(O)nc(SC2CCCCC2)n1)c1c(Cl)cccc1Cl (stereo not drawn)	3600 nM	> 200000 nM	–	>55.5	–
O=c1cc(Cc2c(F)cccc2F)nc(SC2CCCC2)[nH]1	80 nM	–	–	>2500	EC90 [5]: 80 nM; EC99 [5]: 0.15 µM; EC99.9 [5]: 0.3 µM
CC(C)Sc1nc(O)cc(C(C)c2c(F)cccc2F)n1 (stereo not drawn)	50 nM	167000 nM	–	3340	EC90 [5]: 42 nM; EC99 [5]: 0.083 µM; EC99.9 [5]: 0.19 µM
CC(C)Sc1nc(Cc2c(F)cccc2F)cc(=O)[nH]1	50 nM	–	–	>4000	EC90 [5]: 42 nM; EC99 [5]: 0.083 µM; EC99.9 [5]: 0.19 µM
CCC(c1ccccc1)c1cc(O)nc(SC(C)C)n1 (stereo not drawn)	800 nM	200000 nM	2300 nM	250	–
Cc1c(C(C)c2c(F)cccc2F)nc(SC2CCCC2)[nH]c1=O (stereo in doubt; [+]3w)	–	> 200000 nM	8 nM	>100000	EC50 ([1]; mt4): 2 nM
Cc1c(O)nc(SCC(C)C)nc1C(C)c1c(F)cccc1F (stereo not drawn)	10 nM	> 200000 nM	–	>20000	–
CCC(c1cc(O)nc(SC2CCCC2)n1)c1cccc2ccccc12 (stereo not drawn)	3000 nM	51000 nM	–	17	–
CC(C)CSc1nc(O)cc(C(C)c2c(F)cccc2F)n1 (stereo not drawn)	50 nM	> 200000 nM	–	>4000	–
CC(C)Sc1nc(O)cc(C(C)c2c(Cl)cccc2Cl)n1 (stereo not drawn)	1200 nM	117000 nM	–	97.5	–
CC(c1cc(O)nc(SC2CCCCC2)n1)c1c(F)cccc1F (stereo not drawn)	160 nM	> 200000 nM	–	>1250	–
Cc1ccnc2c1NC(=O)c1cccnc1N2C1CC1 [NEVIRAPINE]	–	–	–	–	EC50 (MT4 [6]): 370 nM; EC50 (MT4 [7]): > 30000 nM
CCC(C)Sc1nc(O)cc(C(C)c2ccccc2)n1 (stereo not drawn)	230 nM	200000 nM	–	870	–
Cc1c(O)nc(SC2CCCCC2)nc1C(C)c1c(F)cccc1F (stereo not drawn)	18 nM	> 200000 nM	–	>11111	–
CCC(c1cc(O)nc(SC(C)C)n1)c1cccc2ccccc12 (stereo not drawn)	1500 nM	50000 nM	800 nM	33.3	–
Cc1c(C(C)c2c(F)cccc2F)nc(SC2CCCC2)[nH]c1=O (stereo in doubt; [-]3w)	–	–	1000 nM	>286	EC50 ([1]; mt4): 70 nM; CC50 (MT4 [2]): 200000 nM
CC(c1cc(O)nc(SC2CCCCC2)n1)c1cccc2ccccc12 (stereo not drawn)	140 nM	45000 nM	2600 nM	321.4	–

Compound	EC50 [1, 9]	CC50 (MT4 [2]; Homo sapiens, MT4)	IC50 [3]	Selectivity index (MT4 [4])	other results
CCC(c1ccccc1)c1cc(O)nc(SC2CCCCC2)n1 (stereo not drawn)	1300 nM	> 200000 nM	3700 nM	>154	–
CCCCSc1nc(O)c(C)c(C(C)c2c(F)cccc2F)n1 (stereo not drawn)	8 nM	112000 nM	–	14000	–
Cc1c(Cc2c(F)cccc2F)nc(SC2CCCC2)[nH]c1=O	80 nM	–	–	>2500	EC90 [5]: 40 nM; EC99 [5]: 0.075 µM; EC99.9 [5]: 0.15 µM; EC50 (MT4 [6]): 40 nM; EC50 (MT4 [7]): 1200 nM; Fold resistance [8]: 30
Cc1c(C(C)c2c(F)cccc2F)nc(SC2CCCC2)[nH]c1=O (stereo in doubt; 3w)	–	–	5 nM	>33333	EC90 [5]: 6 nM; EC99 [5]: 0.015 µM; EC99.9 [5]: 0.033 µM; EC50 ([1]; mt4): 6 nM
CCOCn1c(Cc2ccccc2)c(C(C)C)c(=O)[nH]c1=O [EMIVIRINE]	30 nM	–	–	6666	EC90 [5]: 14 nM; EC99 [5]: 0.041 µM; EC99.9 [5]: 0.082 µM
CC(c1cc(O)nc(SC2CCCC2)n1)c1cccc2ccccc12 (stereo not drawn)	500 nM	93000 nM	400 nM	186	–
Cc1c(Cc2c(F)cccc2F)nc(SC(C)C)[nH]c1=O	50 nM	–	–	>4000	EC90 [5]: 26 nM; EC99 [5]: 0.065 µM; EC99.9 [5]: 0.15 µM
CC(C)Sc1nc(O)cc(C(C)c2ccccc2)n1 (stereo not drawn)	900 nM	> 200000 nM	2300 nM	>222	–
CC(c1ccccc1)c1cc(O)nc(SC2CCCCC2)n1 (stereo not drawn)	600 nM	149000 nM	–	248	–
O=C1Nc2ccc(Cl)cc2[C@@](C#CC2CC2)(C(F)(F)F)O1 [EFAVIRENZ]	–	–	–	–	EC50 (MT4 [6]): 4 nM; EC50 (MT4 [7]): 25 nM; Fold resistance [8]: 6
CCC(c1cc(O)nc(SC(C)C)n1)c1c(F)cccc1F (stereo not drawn)	80 nM	70000 nM	–	875	EC90 [5]: 15 nM; EC99 [5]: 0.035 µM; EC99.9 [5]: 0.09 µM
CCC(c1cc(O)nc(SC2CCCC2)n1)c1c(Cl)cccc1Cl (stereo not drawn)	1000 nM	23400 nM	–	23.4	–
CCC(c1cc(O)nc(SC(C)C)n1)c1c(Cl)cccc1Cl (stereo not drawn)	400 nM	> 200000 nM	–	>500	–
CCC(C)Sc1nc(O)c(C)c(C(C)c2c(F)cccc2F)n1 (stereo not drawn)	30 nM	> 200000 nM	20 nM	6666	EC50 (MT4 [6]): 20 nM; EC50 (MT4 [7]): 300 nM; Fold resistance [8]: 15
CC(c1cc(=O)[nH]c(SC2CCCC2)n1)c1c(F)cccc1F (stereo not drawn)	30 nM	> 200000 nM	50 nM	>6666	EC90 [5]: 15 nM; EC99 [5]: 0.035 µM; EC99.9 [5]: 0.09 µM
Cc1c(O)nc(SC(C)C)nc1C(C)c1c(F)cccc1F (stereo not drawn)	7 nM	> 200000 nM	19 nM	>28570	–
CC(C)Sc1nc(O)cc(C(C)c2cccc3ccccc23)n1 (stereo not drawn)	1100 nM	119000 nM	5800 nM	108	–
CCC(C)Sc1nc(O)cc(C(C)c2c(F)cccc2F)n1 (stereo not drawn)	30 nM	> 200000 nM	–	>6666	–
CSc1nc(O)cc(C(C)c2c(F)cccc2F)n1 (stereo not drawn)	180 nM	20800 nM	200 nM	115	–
CC(c1cc(O)nc(SC2CCCCC2)n1)c1c(Cl)cccc1Cl (stereo not drawn)	2900 nM	> 200000 nM	–	>69	–
CCC(c1cc(O)nc(SC2CCCCC2)n1)c1c(F)cccc1F (stereo not drawn)	50 nM	> 200000 nM	–	2600	–
CSc1nc(O)c(C)c(C(C)c2c(F)cccc2F)n1 (stereo not drawn)	40 nM	> 200000 nM	20 nM	>5000	EC50 (MT4 [6]): 37 nM; EC50 (MT4 [7]): > 10000 nM; Fold resistance [8]: > 270
CCC(C)Sc1nc(O)c(C)c(Cc2c(F)cccc2F)n1 (stereo not drawn)	50 nM	> 200000 nM	–	>4000	–
CCC(c1cc(O)nc(SC2CCCCC2)n1)c1cccc2ccccc12 (stereo not drawn)	180 nM	16900 nM	1400 nM	94	–

— ChEMBL document CHEMBL1134546, “Structure-based design, synthesis, and biological evaluation of conformationally restricted novel 2-alkylthio-6-[1-(2,6-difluorophenyl)alkyl]-3,4-dihydro-5-alkylpyrimidin-4(3H)-ones as non-nucleoside inhibitors of HIV-1 reverse transcriptase” (J Med Chem, 2001)
